According to ChEMBL document CHEMBL4038306, “Development of an Aryloxazole Class of Hepatitis C Virus Inhibitors Targeting the Entry Stage of the Viral Replication Cycle” (J Med Chem, 2017):

Tests used:
[1] = AUClast in CD-1 mouse plasma at 10 mg/kg, ip administered as single dose after 24 hrs by UPLC-MS/MS method; format: ADME, organism-based
Summary of the method: (§1)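 Adult male CD-1 mice (25–39 g), one i.p. dose of 0.1, 1 or 10 mg/kg. […] Drug levels measured by UPLC–MS/MS and reported as means ± SEM. […] Serum ALT was also monitored.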

[2] = Tmax in CD-1 mouse liver at 1 mg/kg, ip administered as single dose after 24 hrs by UPLC-MS/MS method; format: ADME, organism-based; summary of the method: as §1
[3] = Cmax in CD-1 mouse liver at 0.1 mg/kg, ip administered as single dose after 24 hrs by UPLC-MS/MS method; format: ADME, organism-based; set-up: dose 0.1 mg/kg, route intraperitoneal; summary of the method: as §1
[4] = Tmax in CD-1 mouse plasma at 0.1 mg/kg, ip administered as single dose after 24 hrs by UPLC-MS/MS method; format: ADME, organism-based; summary of the method: as §1
[5] = Tmax in CD-1 mouse liver at 0.1 mg/kg, ip administered as single dose after 24 hrs by UPLC-MS/MS method; format: ADME, organism-based; summary of the method: as §1
Plasma [6] = experiment: Tmax in CD-1 mouse plasma at 0.1 mg/kg, ip administered as single dose after […] by UPLC-MS/MS method; format: ADME, organism-based; settings: in vivo
[7] = Permeability of the compound by PAMPA; format: physicochemical; settings: read-out: permeability
Summary of the method: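 Passive diffusion measured by stirred double-sink PAMPA; permeability expressed in 10⁻⁶ cm/s.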

[8] = AUClast in CD-1 mouse plasma at 1 mg/kg, ip administered as single dose after 24 hrs by UPLC-MS/MS method; format: ADME, organism-based; summary of the method: as §1
[9] = Ratio of AUC (infinity) in CD-1 mouse liver to plasma at 0.1 mg/kg, ip administered as single dose after […]; format: ADME, organism-based; settings: read-out: Ratio AUC
[10] = AUClast in CD-1 mouse liver at 10 mg/kg, ip administered as single dose after 24 hrs by UPLC-MS/MS method; format: ADME, organism-based; summary of the method: as §1
[11] = Tmax in CD-1 mouse liver at 0.1 mg/kg, ip administered as single dose after […] by UPLC-MS/MS method; format: ADME, organism-based
[12] = Ratio of AUClast in CD-1 mouse liver to plasma at 0.1 mg/kg, ip administered as single dose after […]; format: ADME, organism-based; settings: read-out: Ratio AUC
[13] = Ratio of Cmax in CD-1 mouse liver to plasma at 1 mg/kg, ip administered as single dose after 24 hrs; format: ADME, organism-based
Summary of the method: (§2)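 Adult male CD-1 mice (25–39 g) received one intraperitoneal dose. Plasma and liver were sampled at set time points, n = 3 mice per time point. Compound levels were measured by UPLC–MS/MS.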

[14] = Tmax in CD-1 mouse liver at 10 mg/kg, ip administered as single dose after 24 hrs by UPLC-MS/MS method; format: ADME, organism-based; summary of the method: as §1
[15] = AUClast in CD-1 mouse liver at 0.1 mg/kg, ip administered as single dose after 24 hrs by UPLC-MS/MS method; format: ADME, organism-based; summary of the method: as §1
[16] = Cmax in CD-1 mouse plasma at 1 mg/kg, ip administered as single dose after 24 hrs by UPLC-MS/MS method; format: ADME, organism-based; set-up: dose 1 mg/kg, route intraperitoneal; summary of the method: as §1
[17] = AUClast in CD-1 mouse plasma at 0.1 mg/kg, ip administered as single dose after […] by UPLC-MS/MS method; format: ADME, organism-based
Plasma [18] = experiment: Cmax in CD-1 mouse plasma at 0.1 mg/kg, ip administered as single dose after […] by UPLC-MS/MS method; format: ADME, organism-based; set-up: dose 0.1 mg/kg, route intraperitoneal; settings: in vivo
[19] = Cmax in CD-1 mouse liver at 10 mg/kg, ip administered as single dose after 24 hrs by UPLC-MS/MS method; format: ADME, organism-based; set-up: dose 10 mg/kg, route intraperitoneal; summary of the method: as §1
[20] = Ratio of Cmax in CD-1 mouse liver to plasma at 0.1 mg/kg, ip administered as single dose after 24 hrs; format: ADME, organism-based; summary of the method: as §2
[21] = Cmax in CD-1 mouse liver at 0.1 mg/kg, ip administered as single dose after […] by UPLC-MS/MS method; format: ADME, organism-based; set-up: dose 0.1 mg/kg, route intraperitoneal
[22] = Cmax in CD-1 mouse plasma at 10 mg/kg, ip administered as single dose after 24 hrs by UPLC-MS/MS method; format: ADME, organism-based; set-up: dose 10 mg/kg, route intraperitoneal; summary of the method: as §1
[23] = AUClast in CD-1 mouse liver at 0.1 mg/kg, ip administered as single dose after […] by UPLC-MS/MS method; format: ADME, organism-based
[24] = Ratio of AUClast in CD-1 mouse liver to plasma at 1 mg/kg, ip administered as single dose after 24 hrs; format: ADME, organism-based; settings: read-out: Ratio AUC
Summary of the method: (§3)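 Adult male CD-1 mice (25–39 g), n = 3 per sampling time point, given one i.p. dose (0.1, 1 or 10 mg/kg). Plasma and liver levels measured by UPLC–MS/MS. […] Serum ALT was monitored alongside.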

[25] = Tmax in CD-1 mouse plasma at 10 mg/kg, ip administered as single dose after 24 hrs by UPLC-MS/MS method; format: ADME, organism-based; summary of the method: as §1
[26] = Tmax in CD-1 mouse plasma at 1 mg/kg, ip administered as single dose after 24 hrs by UPLC-MS/MS method; format: ADME, organism-based; summary of the method: as §1
[27] = Cmax in CD-1 mouse plasma at 0.1 mg/kg, ip administered as single dose after 24 hrs by UPLC-MS/MS method; format: ADME, organism-based; set-up: dose 0.1 mg/kg, route intraperitoneal; summary of the method: as §1
Plasma [28] = experiment: AUC (infinity) in CD-1 mouse plasma at 0.1 mg/kg, ip administered as single dose after […] by UPLC-MS/MS method; format: ADME, organism-based; set-up: dose 0.1 mg/kg, time infinity, route intraperitoneal; settings: in vivo
[29] = Ratio of Cmax in CD-1 mouse liver to plasma at 0.1 mg/kg, ip administered as single dose after […]; format: ADME, organism-based; settings: liver and plasma
[30] = Cmax in CD-1 mouse liver at 1 mg/kg, ip administered as single dose after 24 hrs by UPLC-MS/MS method; format: ADME, organism-based; set-up: dose 1 mg/kg, route intraperitoneal; summary of the method: as §1
[31] = AUClast in CD-1 mouse liver at 1 mg/kg, ip administered as single dose after 24 hrs by UPLC-MS/MS method; format: ADME, organism-based; summary of the method: as §1
[32] = Ratio of AUClast in CD1 mouse liver to plasma at 10 mg/kg, ip administered as single dose after 24 hrs; format: ADME, organism-based; settings: CD-1, mouse, read-out: Ratio AUC; summary of the method: as §3
[33] = AUClast in CD-1 mouse plasma at 0.1 mg/kg, ip administered as single dose after 24 hrs by UPLC-MS/MS method; format: ADME, organism-based; summary of the method: as §1
[34] = Ratio of Cmax in CD-1 mouse liver to plasma at 10 mg/kg, ip administered as single dose after 24 hrs; format: ADME, organism-based; summary of the method: as §2
[35] = Drug uptake in CD-1 mouse liver at 1 mg/kg, ip administered as single dose after 24 hrs by UPLC-MS/MS method; format: ADME, organism-based; settings: read-out: Drug uptake; summary of the method: as §1
[36] = Ratio of AUClast in CD-1 mouse liver to plasma at 0.1 mg/kg, ip administered as single dose after 24 hrs; format: ADME, organism-based; settings: read-out: Ratio AUC; summary of the method: as §3
[37] = Drug uptake in CD-1 mouse liver at 0.1 mg/kg, ip administered as single dose after 5 mins by UPLC-MS/MS method; format: ADME, organism-based; settings: read-out: Drug uptake; summary of the method: as §1

Cc1oc(-c2ccc(Cl)c(Cl)c2)nc1CN1CCC(C(=O)NCCCN2C[C@H](C)C[C@H](C)C2)CC1
AUC(0-t) at 24 h [1]: 17.6 µM·h | Tmax [2]: 4 h | Cmax [3]: 1110 nM | Tmax [4]: 4.98 min | Tmax [5]: 7 h | Tmax (Plasma [6]): 4.98 min | Papp [7]: 522 ×10⁻⁶ cm/s | AUC(0-t) at 24 h [8]: 0.88 µM·h | Kp at […] [9]: 510 | AUC(0-t) at 24 h [10]: 719 µM·h | Tmax at […] [11]: 7 h | Kp at […] [12]: 448 | Kp at 24 h [13]: 67 | Tmax [14]: 7 h | AUC(0-t) at 24 h [15]: 19.7 µM·h | Cmax [16]: 146 nM | AUC(0-t) at […] [17]: 0.117 µM·h | Cmax (Plasma [18]): 8.76 nM | Cmax [19]: 34500 nM | Kp at 24 h [20]: 126 | Cmax at […] [21]: 1110 nM | Cmax [22]: 4740 nM | AUC(0-t) at […] [23]: 52.3 µM·h | Kp at 24 h [24]: 224 | Tmax [25]: 4.98 min | Tmax [26]: 0.25 h | Cmax [27]: 8.76 nM | AUC (Plasma [28]): 0.0639 µM·h | Kp at […] [29]: 126 | Cmax [30]: 9820 nM | AUC(0-t) at 24 h [31]: 197 µM·h | Kp at 24 h [32]: 41 | AUC(0-t) at 24 h [33]: 0.0494 µM·h | Kp at 24 h [34]: 7 | concentration at 24 h [35]: 3330 to 9820 nM | Kp at 24 h [36]: 399 | concentration at 5 min [37]: 390 nM
